From PubChem BioAssay
FLuc inhib CS: counter-screen for luciferase assay inhibitors: firefly luciferase inhibition; P08659; AID 1006; ATPLite firefly luciferase biochemical luminescence, 10 min; 200,000 tested, 1.5% active; inhibition, % at 10 µM;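 active = inhibition above about 50% when tested at 10 µM, limit read from the data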
Target sequence (P08659 whole entry, looked up): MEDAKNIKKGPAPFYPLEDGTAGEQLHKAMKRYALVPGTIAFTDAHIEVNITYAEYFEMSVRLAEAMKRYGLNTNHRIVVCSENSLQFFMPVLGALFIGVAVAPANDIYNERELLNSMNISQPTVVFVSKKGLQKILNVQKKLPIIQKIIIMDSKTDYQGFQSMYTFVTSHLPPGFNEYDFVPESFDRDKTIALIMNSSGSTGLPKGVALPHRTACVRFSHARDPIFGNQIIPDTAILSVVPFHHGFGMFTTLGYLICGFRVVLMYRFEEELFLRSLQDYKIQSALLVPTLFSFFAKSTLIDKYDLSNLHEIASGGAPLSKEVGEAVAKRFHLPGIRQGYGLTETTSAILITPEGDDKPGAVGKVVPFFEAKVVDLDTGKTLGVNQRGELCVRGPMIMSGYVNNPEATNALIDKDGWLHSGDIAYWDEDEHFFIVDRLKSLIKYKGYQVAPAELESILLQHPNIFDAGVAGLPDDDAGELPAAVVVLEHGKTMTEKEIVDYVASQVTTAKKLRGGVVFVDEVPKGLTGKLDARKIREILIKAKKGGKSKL
HSP90 inh: blocks HSP90-mediated luciferase refolding in reticulocyte lysate; Rabbit reticulocyte lysate, luciferase refolding luminescence, 3 h; inhibition, % at 5.6 µM; 290,000 tested, 0.91% active;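 active = inhibition above the screen-wide mean plus 3 SD, computed separately per campaign, cut at about 16% in these data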;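 note: 0% = DMSO wells and 100% = 60 µM geldanamycin wells; inhibitors lower the luminescence because luciferase stays unfolded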
FLuc stim CS: firefly luciferase counter-screen for stimulation assays; P08659; ATPlite luciferase biochemical, luminescence, 10 min; 0 = ATP-free wells, 1 = DMSO control; activation factor at 10 µM; 200,000 tested, under 10 active; AID 1027;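 active = luciferase activation factor, scaled between plate controls, of at least 2 with compound at 10 µM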
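test system = cell-free luciferase reagent | medium = PBS as buffer for the ATP substrate | dosing = test compounds dosed from 2 mM stocks in 100% DMSO | incubation = 10 min at ambient temperature | detection = luminescence measurement of luciferase light output | benchmarks = low control with PBS replacing ATP, high control enzyme plus ATP without compound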
PPC-1+TRAIL kill: PPC-1 cancer cell killing with TRAIL present; cell killing (% activity), % at 4 µM or 5 µM; 220,000 tested, 0.41% active; PPC-1 cells + TRAIL, ATPLite viability luminescence;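 active = cell killing above 50% in the first pass at 4 µM, then a duplicate retest at 5 µM averaging 50% or more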;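 note: plate controls were cells with TRAIL plus DMSO for no effect and medium-only wells lacking cells for full effect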
C8 TRAIL sens: sensitizes caspase-8 expressing cells to TRAIL; NB7+C8 cells + TRAIL, ATPlite viability luminescence; inhibition (viability loss, TRAIL sensitization), % at 10 µM; 360,000 tested, 1% active; AID 624354;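 active = compounds causing at least 50% loss of cell viability in the single-dose screen, relative to plate controls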
STAT3 blocker: inhibitors of IL-6 induced STAT3 signaling; U3A cells, IL-6 STAT3-luciferase reporter, luminescence; host cell line lacks STAT1; inhibition, % at 5.5 µM; 190,000 tested, 0.89% active; AID 862;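 active = inhibition above the mean inhibition across all screened compounds plus 3 SD, cut at about 44% in these data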;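 note: 0% = DMSO only wells and 100% = 100 µM nifuroxazide control wells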
PPC-1 tox: kills PPC-1 cells; cytotoxicity, % at 5 µM; 1,200 tested, 50% active; PPC-1 viability, ATPlite luminescence, overnight; AID 1447; shares compounds with PPC-1+TRAIL kill;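 active = reconfirmed compounds whose average cytotoxicity reaches 50% or more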;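 note: 0% = DMSO-treated cells and 100% = wells holding medium but no cells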
The depositor's hits bear a star; . = not tested or not shown. Compounds with a hit are over-represented: about 2.2% of the library has one in this group of screens.

SMILES	FLuc inhib CS	HSP90 inh	FLuc stim CS	PPC-1+TRAIL kill	C8 TRAIL sens	STAT3 blocker	PPC-1 tox
CN(C)c1ccc(NC(=S)Nc2ccc3c(c2)c(=O)n(C)n3-c2ccc(C(C)(C)C)cc2)cc1	.	.	.	.	0	.	.
CN(C)C(CNS(=O)(=O)c1cc([N+](=O)[O-])ccc1Cl)c1ccco1 (stereo unspecified)	.	.	.	.	-15	.	.
O=C(Nc1ccc2c(c1)OCCO2)c1ccc2ccccc2n1	62*	1	0.4	43	33	-23	42
COCCCn1c(C(=O)N2CCOCC2)cc2c(=O)n3cccc(C)c3nc21	.	-4	.	.	-7	.	.
Cn1cc(-c2cc(C(=O)O)on2)cn1	.	-5	.	1	-13	.	.
Cc1ccc(CS(=O)(=O)CCC(=O)NCc2ccccc2Cl)cc1	.	3	.	.	-3	.	.
NC(=O)c1ccc(NC(=O)COC(=O)CC23CC4CC(CC(Br)(C4)C2)C3)cc1	.	.	.	.	-8	.	.
Cc1ccn2c(C(=O)N/N=C/c3ccc(CNC(=O)C(=O)Nc4ccc(C)c(C)c4)o3)c(C)nc2c1	23	4	0.8	-1	.	2	.
Cc1ccc(-n2c(C)cc(C(=O)CSc3n[nH]c(N)n3)c2C)cc1	26	-4	0.7	20	10	10	.
Cc1ccc(Cl)cc1NC(=O)C(=O)N/N=C/c1ccc2c(c1)OCO2	.	7	.	.	3	.	.
CCCCC(=O)NC1(C(F)(F)F)NC(=O)N(C)C1=O (stereo unspecified)	.	-1	.	11	-4	.	.
O=C(Nc1nc2ccc(F)cc2s1)c1ccccn1	90*	56*	0.1	60*	.	96*	62*
CCCCNC(=O)c1oc2ccc(S(=O)(=O)N3CCCC3)cc2c1C	.	-2	.	.	6	.	.
COc1ccc(C(=O)NC(=O)Nc2cc(C)ccn2)cc1	92*	22*	0.1	87*	84*	97*	87*
Cc1ccc(S(=O)(=O)N2CCN(C(=O)C(Cc3ccccc3)NC(=O)c3ccccc3)CC2)cc1 (stereo unspecified)	.	.	.	.	-17	.	.
Cc1ccccc1CC1(CO)CCCN(C(=O)CCCN2CCCCC2=O)C1 (stereo unspecified)	-2	-2	1	6	-4	-3	.
O=C(Nc1ccc(-c2cn3ccsc3n2)cc1)C1CCCC1	88*	2	0.1	73*	79*	34	73*
COc1ccc(N=c2oc3ccc(OC)cc3cc2-c2nc3ccccc3[nH]2)cc1	4	1	1	26	43	-46	.
CCOC(=O)Cc1csc(NC(=O)/C=C/c2ccc(OC)cc2)n1	76*	0	0.2	56*	72*	36	56*
Cc1ccc(-c2nc(-c3ccccn3)no2)cc1Cl	95*	64*	0	88*	87*	99*	88*
COc1ccc(/C=C2\SC(=S)N(CC(=O)NC3CCS(=O)(=O)C3)C2=O)cc1 (stereo unspecified)	.	-1	.	.	-12	.	.
Cc1ccccc1NC(=O)CN1CCN(Cc2ccccc2)CC1	.	-1	.	.	-20	.	.
COc1ccc(S(=O)(=O)NC(=O)C2(C)CCN2C(=O)CCC2CCCC2)cc1OC (stereo unspecified)	.	.	.	.	-10	.	.
CN(C)c1ccc(NC2=C(Cl)C(=O)c3ccccc3C2=O)cc1	44	1	0.6	35	70*	12	40
COC(=O)c1ccc(CNC(=O)COC(=O)c2cc(Cl)ccc2O)cc1	.	.	.	.	-12	.	.
SMILES	FLuc inhib CS	HSP90 inh	FLuc stim CS	PPC-1+TRAIL kill	C8 TRAIL sens	STAT3 blocker	PPC-1 tox
CCOc1ccccc1NC(=O)COC(=O)c1nc2nccc(C)n2n1	.	.	.	.	-3	.	.
O=c1cc(-c2ccccc2)[nH]c2nc3ccccc3n12	84*	8	0.2	70*	84*	36	65*
COc1cccc(OCc2nc3ncc(Br)cc3[nH]2)c1	1	-5	1	1	38	-13	.
O=C(Nc1ccccc1C(F)(F)F)c1ncn[nH]1	.	1	.	27	5	.	.
COCC1CCCCN1C(=O)c1cc(COc2ccc3ncccc3c2)on1 (stereo unspecified)	.	-3	.	.	18	.	.
COc1ccc(C(=O)Nc2sc3c(c2C#N)CCN(C(C)=O)C3)cc1	-1	1	1	-12	-4	37	.
CC(/C=C/c1ccccc1)=N/NC(=O)Cn1nnc(N)n1	.	-1	.	18	12	.	.
COc1cc(/C=N/Nc2nncn2/N=C/c2ccc(O)c(OC)c2)ccc1O	96*	12	0	83*	75*	1	83*
CCOc1ccc(C(=O)N2CCN(CC(=O)N3CCCC3)CC2)cc1OCC	.	.	.	.	-13	.	.
O=C(Cc1csc(N2CCOCC2)n1)N/N=C/c1ccc(Cl)cc1Cl	-4	4	1	16	6	16	.
CC(C)c1ccc(Nc2nnc(SCC(=O)Nc3ncc(S(=O)(=O)c4ccc([N+](=O)[O-])cc4)s3)s2)cc1	73*	1	0.3	64*	76*	1	65*
CNC(=O)c1c(NC(=O)CCS(=O)(=O)c2ccc(C)cc2)sc2c1CCN(C(=O)OC)C2	.	.	.	.	-8	.	.
O=S(=O)(c1ccc(Cl)nc1)N1CCC(Cc2ccccc2)CC1	.	.	.	.	-2	.	.
O=C(Nc1ccc(-c2cn3ccsc3n2)cc1)C1CC1	87*	1	0.1	61*	69*	23	64*
COc1ccc(-c2cc(C#N)nc(Cl)n2)cc1	.	4	.	22	21	.	19
COCc1c(C(=O)N2CCc3ccccc32)oc2ccccc12	.	-1	.	.	-12	.	.
CCC(=O)Nc1cc2nn(-c3ccccc3)nc2cc1Cl	74*	-4	0.3	60*	64*	27	60*
COc1cc(NC(=O)COc2cccc3c2OC(C)(C)C3)cc(OC)c1OC	.	.	.	.	10	.	.
CCCCCCn1cc(CN2CC(N3CCSCC3)CS2(=O)=O)nn1 (stereo unspecified)	.	.	.	.	-16	.	.
Cc1cc(C(=O)COC(=O)c2ccc3c(c2)OCO3)c(C)n1Cc1cccs1	31	8	0.7	-2	19	41	.
CN1CCN(CC(O)COc2ccc(OCC(O)CN3CCN(C)CC3)cc2)CC1 (stereo unspecified)	-3	-1	1	-12	-3	0	.
CN(C(=O)COc1ncnc2ccccc12)C1CCCCC1	.	.	.	.	-4	.	.
CCCCN1CC(COCc2ccccc2)Oc2cc(Br)ccc2S1(=O)=O (stereo unspecified)	.	.	.	.	10	.	.
COc1cccc(-c2nc(-c3ccncc3)no2)c1	.	1	.	.	15	.	.
O=C(CCc1c[nH]c2ccccc12)OCC(=O)N1CCN(S(=O)(=O)c2ccccc2)CC1	.	.	.	.	10	.	.
CCc1nnc(NS(=O)(=O)c2ccc(NC(=O)c3ccc([N+](=O)[O-])s3)cc2)s1	.	.	.	.	4	.	.
C/C(=N/NC(=O)CN1CCN(S(=O)(=O)c2ccc(C)cc2)CC1)c1cccc(O)c1	.	0	.	-4	16	.	.
